38 sequences from the array DNA melting data of Ke et al. (doi:10.1101/2024.01.08.574731) can be followed below.

The nature of data set [1]: melting temperature; fluorescence melt of hairpins on a sequencing array, two-state fit, raised by 9.35 °C to match UV melts. As to conditions: sodium 0.088 M. The method, boiled down:
(§1)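 Folding enthalpy and melting temperature come from bootstrapped two-state fits to Cy3 fluorescence of library hairpins carrying annealed Cy3 and quencher oligos on a sequenced MiSeq flow cell. Imaging was done in 50 mM Na-HEPES pH 8.0, 25 mM NaCl, stepping by 2.5 °C up to 60 °C, and signals were normalised to pre-quench Cy3 and to control constructs. Results of four replicates were combined by inverse variance, and fitted temperatures were raised by 9.35 °C to match UV melts.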

Data set [2] can be described thus: folding enthalpy; higher = less favourable; fluorescence melt of hairpins on a sequencing array, two-state fit. As to conditions: sodium 0.088 M. Put shortly:
as §1

For the sequence GCGCGCGAAAGCGGACGC ((((((....)))..))), the Tm in data set [1] turned out to be 64.9 °C. In addition, the folding enthalpy in data set [2] is -16.5 kcal/mol.
As for GCGCGGCGAAAGCAACGC (((..((....))..))), the Tm in data set [1] worked out at 60 °C. Further, the folding enthalpy in data set [2] was -15.8 kcal/mol.
The corresponding values for GCGCGGCGAAAGCCTCGC (((.(((....))).))) are 66.7 °C and -26.2 kcal/mol.
As to GCGCGTCGAAAGACACGC (((.(((....))).))), in data set [1], the Tm amounted to 62.9 °C. Moreover, the folding enthalpy in data set [2] was -45.5 kcal/mol.
With GCGCGTGGAAACACGCAC (.(((((....))))).), the Tm in data set [1] worked out at 54.7 °C. Besides, the folding enthalpy in data set [2] was -9.64 kcal/mol.
In the case of GCGCTAGGAAACCAGCGC (((((.(....).))))), the Tm in data set [1] stood at 57.3 °C. Also, the folding enthalpy in data set [2] is -45.4 kcal/mol.
Turning to GCGCTCGAAAGAGAACGC ((((((....)))..))), the Tm in data set [1] is 50.4 °C. Further, the folding enthalpy in data set [2] is -30.8 kcal/mol.
GCGCTCGAAAGAGCACGC ((((((....)))..))): in data set [1], the Tm came out at 60 °C. In addition, in data set [2], the folding enthalpy was -16.7 kcal/mol.
Taken in the same sequence, the figures for GCGCTCGAAAGAGTCGC ((((((....))).))) were 57.7 °C and -30.6 kcal/mol.
The corresponding values for GCGCTGCGAAAGCAAGGC ((..(((....)))..)) are 46.7 °C and -16 kcal/mol.
As for GCGCTGCGAAAGCACGGC ((..(((....)))..)), the Tm in data set [1] amounted to 51.5 °C. In addition, the folding enthalpy in data set [2] is -15.1 kcal/mol.
With GCGCTGGGAAACTGGCGC ((((..(....)..)))), in data set [1], the Tm was 57.3 °C. In data set [2], the folding enthalpy was -49.8 kcal/mol.
In the case of GCGCTTCGAAAGAACCGC (((.(((....))).))), in data set [1], the Tm was 46.4 °C. The folding enthalpy in data set [2] was -31.7 kcal/mol.
On to GCGCTTGGAAACAAACGC (((.(((....))).))), for which the Tm in data set [1] was determined as 48 °C. Moreover, in data set [2], the folding enthalpy is -34.1 kcal/mol.
As to GCGGAAACCGC ((((...)))), the Tm in data set [1] worked out at 52.9 °C. In addition, the folding enthalpy in data set [2] is -23 kcal/mol.
Taken in the same sequence, the figures for GCGGAAACGAAAGTTCGC (((..(((....)))))) were 48.8 °C and -27.5 kcal/mol.
For the sequence GCGGAAGCGAAAGCTCGC (((..(((....)))))), in data set [1], the Tm came out at 52.1 °C. Also, the folding enthalpy in data set [2] is -31.5 kcal/mol.
For the sequence GCGGAAGGCCGC ((((....)))), the Tm in data set [1] came out at 53.1 °C. In data set [2], the folding enthalpy is -21.7 kcal/mol.
Consider GCGGAATTCCGC ((((....)))), for which, in data set [1], the Tm amounted to 56.3 °C. The folding enthalpy in data set [2] is -36.5 kcal/mol.
On to GCGGACAACCGC ((((....)))), for which the Tm in data set [1] stood at 53.1 °C. Moreover, in data set [2], the folding enthalpy is -19.5 kcal/mol.
For GCGGACACCCGC ((((....)))), the Tm in data set [1] came out at 53.5 °C. Further, the folding enthalpy in data set [2] is -20.9 kcal/mol.
Consider GCGGACAGCCGC ((((....)))), for which the Tm in data set [1] was 53.8 °C. For the same sequence, in data set [2], the folding enthalpy is -17.4 kcal/mol.
As for GCGGACCCCGC ((((...)))), the Tm in data set [1] stood at 54.4 °C. Besides, the folding enthalpy in data set [2] is -20.9 kcal/mol.
For the sequence GCGGACCGCCGC ((((....)))), the Tm in data set [1] was 55.8 °C. For the same sequence, the folding enthalpy in data set [2] is -19.1 kcal/mol.
Turning to GCGGACCTCCGC ((((....)))), in data set [1], the Tm was 55.9 °C. In addition, in data set [2], the folding enthalpy was -27.4 kcal/mol.
In the case of GCGGACGAAAGTCCCCGC ((((((....)))..))), the Tm in data set [1] is 45.8 °C. The folding enthalpy in data set [2] is -12.7 kcal/mol.
For GCGGACGAAAGTCGGCGC ((((((....)))..))), the Tm in data set [1] was 68 °C. The folding enthalpy in data set [2] is -26.7 kcal/mol.
As to GCGGACGAAAGTCGTCGC ((((((....)))..))), in data set [1], the Tm is 52.6 °C. For the same sequence, the folding enthalpy in data set [2] was -22.8 kcal/mol.
For the sequence GCGGACGAAAGTCTACGC ((((((....)))..))), in data set [1], the Tm is 52.2 °C. Further, in data set [2], the folding enthalpy was -28.8 kcal/mol.
GCGGACGGAAACACCCGC ((((..(....)..)))): the Tm in data set [1] is 41.9 °C. Further, in data set [2], the folding enthalpy was -26.9 kcal/mol.
For GCGGACGGAAACGCCCGC ((((.((....)).)))), in data set [1], the Tm is 67.8 °C. In data set [2], the folding enthalpy was -36.7 kcal/mol.
GCGGACGGAAACGTCCAC (.(((((....))))).): in data set [1], the Tm worked out at 51.1 °C. Further, the folding enthalpy in data set [2] was -12.2 kcal/mol.
As to GCGGACGTCCGC ((((....)))), the Tm in data set [1] was 60.8 °C. Moreover, the folding enthalpy in data set [2] was -53.7 kcal/mol.
Take GCGGACTTCCGC ((((....)))): the Tm in data set [1] is 57.4 °C. For the same sequence, the folding enthalpy in data set [2] is -23.2 kcal/mol.
Taken in the same sequence, the figures for GCGGAGCCCCGC ((((....)))) were 55.8 °C and -10.7 kcal/mol.
As to GCGGAGCCCGC ((((...)))), the Tm in data set [1] was 49.4 °C. In addition, the folding enthalpy in data set [2] was -11.3 kcal/mol.
As to GCGGAGCGAAAGCAGCGC (((..((....))..))), the Tm in data set [1] was found to be 58 °C. In data set [2], the folding enthalpy is -17.1 kcal/mol.
The corresponding values for GCGGAGCGAAAGCCCTGC ((.(.((....)).).)) are 43.7 °C and -10.6 kcal/mol.
